Source: ChEMBL document CHEMBL3745632, “Development of a novel sulfonate ester-based prodrug strategy” (Bioorg Med Chem Lett, 2016)

Key:
[1] = Inhibition of aeromonas proteolytica aminopeptidase at 5 uM incubated at pH 8 and 30 degC followed by addition of 50 uM L-leucine-p-nitroanilide substrate by spectrophotometry; settings: vibrio proteolyticus, pH 8, 5 µM
How it was run: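 The prodrug (5 μM) was preincubated with AAP (0.02 units/mL) at pH 8.0 and 30 °C for set times in 10 mM HEPES (pH 8.0) containing 2% DMSO. L-leucine-p-nitroanilide (50 μM) was then added, and its hydrolysis was followed at 25 °C by ΔAbs405 from released p-nitroaniline (ε405 = 10300). In the control, the prodrug was preincubated without enzyme, and AAP was added together with the substrate.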

[2] = Drug level in HEPES buffer treated with 200 uM (S)-4-sulfamoylphenyl 3-(2-amino-4-methylpentanamido)propane-1-sulfonate in presence of aeromonas proteolytica aminopeptidase by spectrophotometry; assay type: ADME; settings: vibrio proteolyticus
How it was run: (§1)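 Each substrate (50 or 200 μM) was incubated with AAP (1.05 units/mL) in 50 mM HEPES (pH 8.0) containing 2% DMSO for varying periods. Release of the corresponding phenol was monitored over time.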

[3] = Drug level in HEPES buffer treated with 200 uM (S)-4-(trifluoromethyl)phenyl 3-(2-amino-4-methylpentanamido)propane-1-sulfonate in presence of aeromonas proteolytica aminopeptidase by spectrophotometry; assay type: ADME; settings: vibrio proteolyticus; how it was run: as §1
[4] = Drug metabolism in HEPES buffer assessed as aeromonas proteolytica aminopeptidase-mediated compound hydrolysis at 1.3 mM by spectrophotometry; assay type: ADME; settings: vibrio proteolyticus, 1300 µM
[5] = Dissociation constant, pKa of the compound; assay type: physicochemical
[6] = Drug metabolism in HEPES buffer assessed as aeromonas proteolytica aminopeptidase-mediated Isothiazolidine 1,1-dioxide formation at 200 uM by spectrophotometry; assay type: ADME; settings: vibrio proteolyticus
[7] = Drug metabolism in HEPES buffer assessed as aeromonas proteolytica aminopeptidase-mediated 4-chlorophenol formation at 200 uM by spectrophotometry; assay type: ADME; settings: vibrio proteolyticus; how it was run: as §1
[8] = Drug level in HEPES buffer treated with 200 uM (S)-4-chlorophenyl 3-(2-amino-4-methylpentanamido)propane-1-sulfonate in presence of aeromonas proteolytica aminopeptidase by spectrophotometry; assay type: ADME; settings: vibrio proteolyticus
How it was run: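 Compound at 200 μM incubated for a given period with Aeromonas proteolytica aminopeptidase (1.05 units/mL) in 50 mM HEPES, pH 8.0, containing 2% DMSO. Liberation of the corresponding phenol was followed over time to evaluate the intramolecular cyclization rate k₂.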

[9] = Drug level in HEPES buffer treated with 2 mM (S)-2-methylquinolin-8-yl 3-(2-amino-4-methylpentanamido)propane-1-sulfonate for 12 hrs in presence of aeromonas proteolytica aminopeptidase by spectrophotometry; assay type: ADME; settings: vibrio proteolyticus
[10] = Drug level in HEPES buffer treated with 50 uM (S)-2-methylquinolin-8-yl 3-(2-amino-4-methylpentanamido)propane-1-sulfonate in presence of aeromonas proteolytica aminopeptidase by spectrophotometry; assay type: ADME; settings: vibrio proteolyticus; how it was run: as §1
Serum [11] = experiment: Metabolic stability in human serum assessed as compound decomposed at 5 mM by HPLC analysis; assay type: ADME; settings: 5000 µM
[12] = Metabolic stability in CD1 mouse liver S9 fraction assessed as compound remaining at 5 mM by HPLC analysis; assay type: ADME, subcellular; settings: read-out: Stability
[13] = Retention time of compound by HPLC analysis; assay type: physicochemical
[14] = Drug metabolism in HEPES buffer assessed as aeromonas proteolytica aminopeptidase-mediated 4-(trifluoromethyl)phenol formation at 200 uM by spectrophotometry; assay type: ADME; settings: vibrio proteolyticus; how it was run: as §1
Serum [15] = experiment: Drug level in human serum treated with 5 mM (S)-2-methylquinolin-8-yl 3-(2-amino-4-methylpentanamido)propane-1-sulfonate after 24 hrs by HPLC analysis; assay type: ADME, cell-free
[16] = Drug metabolism in HEPES buffer assessed as aeromonas proteolytica aminopeptidase-mediated compound hydrolysis at 2 mM by spectrophotometry; assay type: ADME; settings: vibrio proteolyticus, 2000 µM
[17] = Drug metabolism in HEPES buffer assessed as aeromonas proteolytica aminopeptidase-mediated 5-chloroquinolin-8-yl 4-chlorobutane-1-sulfonate formation at 2 mM after 12 hrs by spectrophotometry; assay type: ADME; settings: vibrio proteolyticus, 2000 µM
[18] = Drug metabolism in HEPES buffer assessed as aeromonas proteolytica aminopeptidase-mediated 2-methylquinolin-8-ol formation at 2 mM after 12 hrs by spectrophotometry; assay type: ADME; settings: vibrio proteolyticus, 2000 µM
[19] = Metabolic stability in human serum assessed as compound decomposed at 5 mM after 24 hrs by HPLC analysis; assay type: ADME; settings: read-out: Drug metabolism
[20] = Drug metabolism in HEPES buffer assessed as aeromonas proteolytica aminopeptidase-mediated 5-chloroquinolin-8-yl 3-chloropropane-1-sulfonate formation at 2 mM after 12 hrs by spectrophotometry; assay type: ADME; settings: vibrio proteolyticus, 2000 µM
[21] = Drug metabolism in HEPES buffer assessed as aeromonas proteolytica aminopeptidase-mediated 2-methylquinolin-8-ol formation at 50 uM by spectrophotometry; assay type: ADME; settings: vibrio proteolyticus; how it was run: as §1
Serum [22] = experiment: Drug metabolism in human serum assessed as 2-methylquinolin-8-yl 3-aminopropane-1-sulfonate formation at 5 mM after 24 hrs by HPLC analysis; assay type: ADME, cell-free; settings: 5000 µM
[23] = Drug metabolism in CD1 mouse S9 fraction assessed as 2-methylquinolin-8-yl 3-aminopropane-1-sulfonate formation at 5 mM after 3 hrs by HPLC analysis; assay type: ADME, Liver; settings: s9, 3 h, 5000 µM
[24] = Drug metabolism in HEPES buffer assessed as aeromonas proteolytica aminopeptidase-mediated Isothiazolidine 1,1-dioxide formation at 2 mM after 12 hrs by spectrophotometry; assay type: ADME; settings: vibrio proteolyticus, 2000 µM
[25] = Drug metabolism in HEPES buffer assessed as aeromonas proteolytica aminopeptidase-mediated Isothiazolidine 1,1-dioxide formation at 50 uM by spectrophotometry; assay type: ADME; settings: vibrio proteolyticus
Serum [26] = experiment: Drug metabolism in human serum assessed as 2-methylquinolin-8-ol formation at 5 mM after 24 hrs by HPLC analysis; assay type: ADME, cell-free; settings: 5000 µM
[27] = Drug metabolism in HEPES buffer assessed as aeromonas proteolytica aminopeptidase-mediated 4-hydroxybenzenesulfonamide formation at 200 uM by spectrophotometry; assay type: ADME; settings: vibrio proteolyticus; how it was run: as §1
Liver = experiment: Drug level in CD1 mouse liver S9 fraction treated with 5 mM (S)-2-methylquinolin-8-yl 3-(2-amino-4-methylpentanamido)propane-1-sulfonate after 3 hrs by HPLC analysis; assay type: ADME, subcellular; settings: s9, 3 h
[28] = Inhibition of aeromonas proteolytica aminopeptidase using L-leucine-p-nitroanilide as substrate by spectrophotometry; design: species or system Vibrio proteolyticus

Compound: CC(C)C[C@H](N)C(=O)NCCCS(=O)(=O)Oc1ccc(Cl)c2cccnc12
- inhibition (INH) [1]: Active

Compound: CC(C)C[C@H](N)C(=O)NCCCCS(=O)(=O)Oc1ccc(Cl)c2cccnc12
- inhibition (INH) [1]: Active

Compound: NS(=O)(=O)c1ccc(O)cc1
- Drug metabolism [2]: metabolite_detected

Compound: Oc1ccc(C(F)(F)F)cc1
- Drug metabolism [3]: metabolite_detected

Compound: Cc1ccc2cccc(OS(=O)(=O)CCNC(=O)[C@@H](N)CC(C)C)c2n1
- Drug metabolism [4]: metabolite_detected

Compound: CC(C)C[C@H](N)C(=O)NCCCS(=O)(=O)Oc1ccc(Cl)cc1
- pKa [5]: 9.6
- Drug metabolism [6]: metabolite_detected
- Drug metabolism [7]: metabolite_detected

Compound: O=S1(=O)CCCN1
- Drug metabolism [8]: metabolite_detected
- Drug metabolism [9]: metabolite_detected
- Drug metabolism [10]: metabolite_detected
- Drug metabolism [2]: metabolite_detected
- Drug metabolism [3]: metabolite_detected

Compound: Cc1ccc2cccc(OS(=O)(=O)CCCN=[N+]=[N-])c2n1
- Stability (Serum [11]): Stable
- remaining [12]: 88%
- Retention_time [13]: 17.5 min

Compound: Oc1ccc(Cl)cc1 [PARACHLOROPHENOL]
- Drug metabolism [8]: metabolite_detected

Compound: CC(C)C[C@H](N)C(=O)NCCCS(=O)(=O)Oc1ccc(C(F)(F)F)cc1
- pKa [5]: 8.9
- Drug metabolism [6]: metabolite_detected
- Drug metabolism [14]: metabolite_detected

Compound: Cc1ccc2cccc(O)c2n1 [8-HYDROXY QUINALDINE]
- Drug metabolism (Serum [15]): metabolite_detected
- Drug metabolism [9]: metabolite_detected
- Drug metabolism [10]: metabolite_detected
- Retention_time [13]: 4.6 min

Compound: Cc1ccc2cccc(OS(=O)(=O)CCCCNC(=O)[C@@H](N)CC(C)C)c2n1
- Drug metabolism [16]: metabolite_detected

Compound: Cc1ccc2cccc(OS(=O)(=O)CCCNC(=O)[C@@H](N)CC(C)C)c2n1
- Drug metabolism [17]: metabolite_notdetected
- Drug metabolism [18]: metabolite_detected
- metabolised at 24 h, 5000 µM [19]: 35%
- Drug metabolism [20]: metabolite_notdetected
- pKa [5]: 10.9
- Drug metabolism [21]: metabolite_detected
- Drug metabolism (Serum [22]): metabolite_detected
- Drug metabolism [23]: metabolite_detected
- Retention_time [13]: 21 min
- Drug metabolism [24]: metabolite_detected
- Drug metabolism [25]: metabolite_detected
- Drug metabolism (Serum [26]): metabolite_detected

Compound: CC(C)C[C@H](N)C(=O)NCCCS(=O)(=O)Oc1ccc(S(N)(=O)=O)cc1
- Drug metabolism [27]: metabolite_detected
- pKa [5]: 8.3
- Drug metabolism [6]: metabolite_detected

Compound: Cc1ccc2cccc(OS(=O)(=O)CCCN)c2n1
- Drug metabolism (Serum [15]): metabolite_detected
- Drug metabolism (Liver): metabolite_detected
- Retention_time [13]: 6.5 min

Compound: Oc1ccc(Cl)c2cccnc12 [CLOXYQUIN]
- Ki [28]: 190 nM
